# Assay results published in ChEMBL document CHEMBL1124735, “Dehydrogenase binding by tiazofurin anabolites” (J Med Chem, 1990).
# Compound: NC(=O)c1ccc[n+]([C@@H]2O[C@H](COP(=O)([O-])OP(=O)(O)OC[C@H]3O[C@@H](n4cnc5c(N)ncnc54)[C@H](O)[C@@H]3O)[C@@H](O)[C@H]2O)c1
# Assay: In vitro inhibitory activity against pig heart cytoplasmic malate dehydrogenase (MDH),
# Outline: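 Pig heart enzymes (cytoplasmic MDH or LDH, from ammonium sulfate suspension) assayed in 0.05 M Tris HCl pH 9.0, with NAD as substrate; rates from NADH appearance by A340 (ε 6.22 mM⁻¹cm⁻¹) or fluorescence calibrated against NADH standards. Run at least in duplicate; kinetic constants from Lineweaver-Burk plots by linear regression.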
protein,measurement,value
"Malate dehydrogenase, cytoplasmic (Sus scrofa), P11708 (protein) MSEPIRVLVTGAAGQIAYSLLYSIGNGSVFGKDQPIILVLLDITPMMGVLDGVLMELQDCALPLLKDVIATDKEEIAFKDLDVAILVGSMPRRDGMERKDLLKANVKIFKCQGAALDKYAKKSVKVIVVGNPANTNCLTASKSAPSIPKENFSCLTRLDHNRAKAQIALKLGVTSDDVKNVIIWGNHSSTQYPDVNHAKVKLQAKEVGVYEAVKDDSWLKGEFITTVQQRGAAVIKARKLSSAMSAAKAICDHVRDIWFGTPEGEFVSMGIISDGNSYGVPDDLLYSFPVTIKDKTWKIVEGLPINDFSREKMDLTAKELAEEKETAFEFLSSA",Km,33.9 µM
